≈ marks a conversion by molar mass, not a printed value. Calls of active or inactive are those of the source. The rule behind the calls is not given here.
Legend:
Assay type in all cases: functional
[1] = tested on: Bacillus subtilis; experiment: Antibacterial activity against Bacillus subtilis ATCC 6633 after 24 hrs by two fold serial dilution method; conditions: ATCC 6633, 24 h
Method in brief: (§1)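 MIC determined by two-fold serial dilution in the appropriate nutrient broth, only for compounds that gave sizeable inhibition zones in the well diffusion screen. Final concentrations stepped down by halves from 66 (66, 33, 16.5 …).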

[2] = tested on: Mycolicibacterium phlei; experiment: Antibacterial activity against Mycobacterium phlei after 24 hrs by agar well diffusion method
Method in brief: (§2)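 Agar well diffusion on nutrient agar seeded with bacterial suspension at 1 × 10⁸ CFU/mL. Wells received compound solution from a stock of 100 mg per mL DMSO. Plates incubated 24 h at 37 °C. Read-out is inhibition zone diameter (mm), done in triplicate and averaged.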

[3] = tested on: Priestia megaterium; experiment: Antibacterial activity against Bacillus megaterium after 24 hrs by agar well diffusion method; method in brief: as §2
[4] = tested on: Bacillus subtilis; experiment: Antibacterial activity against Bacillus subtilis ATCC 6633 after 24 hrs by agar well diffusion method; method in brief: as §2
[5] = tested on: Candida albicans; experiment: Antifungal activity against Candida albicans NRRL Y-477 after 48 hrs by agar well diffusion method
Method in brief: (§3)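 Fungal agar well diffusion on Sabouraud dextrose agar seeded at 1 × 10⁶ CFU/mL. Wells received compound solution from a 100 mg per mL DMSO stock. Incubation 48 h at 28 °C. Inhibition zone diameter (mm) measured in triplicate and averaged.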

[6] = tested on: Klebsiella pneumoniae; experiment: Antibacterial activity against Klebsiella pneumoniae ATCC 13883 after 24 hrs by two fold serial dilution method; conditions: ATCC 13883, 24 h; method in brief: as §1
[7] = tested on: Escherichia coli; experiment: Antibacterial activity against Escherichia coli ATCC 25922 after 24 hrs by agar well diffusion method; method in brief: as §2
[8] = tested on: Klebsiella pneumoniae; experiment: Antibacterial activity against Klebsiella pneumoniae ATCC 13883 after 24 hrs by agar well diffusion method; method in brief: as §2
[9] = tested on: Staphylococcus aureus; experiment: Antibacterial activity against Staphylococcus aureus ATCC 29213 after 24 hrs by agar well diffusion method; method in brief: as §2
[10] = tested on: Priestia megaterium; experiment: Antibacterial activity against Bacillus megaterium after 24 hrs by two fold serial dilution method; method in brief: as §1
[11] = tested on: Micrococcus luteus; experiment: Antibacterial activity against Sarcina lutea after 24 hrs by agar well diffusion method; method in brief: as §2
[12] = tested on: Candida albicans; experiment: Antifungal activity against Candida albicans NRRL Y-477 by two fold serial dilution method; method in brief: as §1
[13] = tested on: Saccharomyces cerevisiae; experiment: Antifungal activity against Saccharomyces cerevisiae after 48 hrs by agar well diffusion method; method in brief: as §3
[14] = tested on: Saccharomyces cerevisiae; experiment: Antifungal activity against Saccharomyces cerevisiae by two fold serial dilution method; method in brief: as §1
[15] = tested on: Pseudomonas aeruginosa; experiment: Antibacterial activity against Pseudomonas aeruginosa ATCC 27953 after 24 hrs by agar well diffusion method; method in brief: as §2
[16] = tested on: Staphylococcus aureus; experiment: Antibacterial activity against Staphylococcus aureus ATCC 29213 after 24 hrs by two fold serial dilution method; conditions: ATCC 29213, 24 h; method in brief: as §1
[17] = tested on: Pseudomonas aeruginosa; experiment: Antibacterial activity against Pseudomonas aeruginosa ATCC 27953 after 24 hrs by two fold serial dilution method; conditions: ATCC 27953, 24 h; method in brief: as §1
[18] = tested on: Escherichia coli; experiment: Antibacterial activity against Escherichia coli ATCC 25922 after 24 hrs by two fold serial dilution method; conditions: ATCC 25922, 24 h; method in brief: as §1
[19] = tested on: Micrococcus luteus; experiment: Antibacterial activity against Sarcina lutea after 24 hrs by two fold serial dilution method; method in brief: as §1
[20] = tested on: Mycolicibacterium phlei; experiment: Antibacterial activity against Mycobacterium phlei after 24 hrs by two fold serial dilution method; method in brief: as §1

SMILES: CC(=N/NC(=O)COc1ccc(Cl)cc1Cl)/C(Cl)=N\Nc1ccc(Cl)cc1
- MIC [1]: 66 µg/mL (≈ 147 µM)
- diameter of the inhibition zone (DIZ) [2]: 15 mm
- diameter of the inhibition zone (DIZ) [3]: 20 mm
- diameter of the inhibition zone (DIZ) [4]: 18 mm
- diameter of the inhibition zone (DIZ) [5]: 18 mm
- MIC [6]: 33 µg/mL (≈ 73.6 µM)
- diameter of the inhibition zone (DIZ) [7]: inactive
- diameter of the inhibition zone (DIZ) [8]: 21 mm
- diameter of the inhibition zone (DIZ) [9]: inactive
- MIC [10]: 16.5 µg/mL (≈ 36.8 µM)
- diameter of the inhibition zone (DIZ) [11]: inactive
- MIC [12]: 66 µg/mL (≈ 147 µM)
- diameter of the inhibition zone (DIZ) [13]: 24 mm
- MIC [14]: 16.5 µg/mL (≈ 36.8 µM)
- diameter of the inhibition zone (DIZ) [15]: inactive

SMILES: CC(=N\NC(=O)COc1ccc2ccccc2c1)/C(=N\Nc1ccc(Cl)cc1)S(=O)(=O)c1ccccc1
- MIC [1]: 33 µg/mL (≈ 61.7 µM)
- diameter of the inhibition zone (DIZ) [2]: inactive
- diameter of the inhibition zone (DIZ) [3]: 23 mm
- diameter of the inhibition zone (DIZ) [4]: 20 mm
- diameter of the inhibition zone (DIZ) [5]: 24 mm
- MIC [6]: 16.5 µg/mL (≈ 30.8 µM)
- diameter of the inhibition zone (DIZ) [7]: 28 mm
- MIC [16]: 16.5 µg/mL (≈ 30.8 µM)
- MIC [17]: 16.5 µg/mL (≈ 30.8 µM)
- diameter of the inhibition zone (DIZ) [8]: 24 mm
- diameter of the inhibition zone (DIZ) [9]: 23 mm
- MIC [10]: 16.5 µg/mL (≈ 30.8 µM)
- diameter of the inhibition zone (DIZ) [11]: inactive
- MIC [12]: 8.25 µg/mL (≈ 15.4 µM)
- diameter of the inhibition zone (DIZ) [13]: 30 mm
- MIC [14]: 8.25 µg/mL (≈ 15.4 µM)
- MIC [18]: 8.25 µg/mL (≈ 15.4 µM)
- diameter of the inhibition zone (DIZ) [15]: 26 mm

SMILES: CC(=N/NC(=O)COc1ccc2ccccc2c1)/C(Cl)=N\Nc1ccc(Br)cc1
- MIC [1]: 66 µg/mL (≈ 139 µM)
- diameter of the inhibition zone (DIZ) [2]: inactive
- diameter of the inhibition zone (DIZ) [3]: 21 mm
- diameter of the inhibition zone (DIZ) [4]: 18 mm
- diameter of the inhibition zone (DIZ) [5]: 21 mm
- MIC [6]: 33 µg/mL (≈ 69.7 µM)
- diameter of the inhibition zone (DIZ) [7]: inactive
- diameter of the inhibition zone (DIZ) [8]: 21 mm
- diameter of the inhibition zone (DIZ) [9]: inactive
- MIC [10]: 16.5 µg/mL (≈ 34.8 µM)
- diameter of the inhibition zone (DIZ) [11]: inactive
- MIC [12]: 33 µg/mL (≈ 69.7 µM)
- diameter of the inhibition zone (DIZ) [13]: 24 mm
- MIC [14]: 16.5 µg/mL (≈ 34.8 µM)
- diameter of the inhibition zone (DIZ) [15]: inactive

SMILES: CC(=N/NC(=O)COc1ccc(Cl)cc1Cl)/C(=N\Nc1ccc(Br)cc1)Sc1ccccc1
- MIC [1]: 66 µg/mL (≈ 117 µM)
- diameter of the inhibition zone (DIZ) [2]: inactive
- diameter of the inhibition zone (DIZ) [3]: 20 mm
- diameter of the inhibition zone (DIZ) [4]: 18 mm
- diameter of the inhibition zone (DIZ) [5]: 20 mm
- MIC [6]: 66 µg/mL (≈ 117 µM)
- diameter of the inhibition zone (DIZ) [7]: inactive
- diameter of the inhibition zone (DIZ) [8]: 18 mm
- MIC [19]: 16.5 µg/mL (≈ 29.1 µM)
- diameter of the inhibition zone (DIZ) [9]: inactive
- MIC [10]: 16.5 µg/mL (≈ 29.1 µM)
- diameter of the inhibition zone (DIZ) [11]: 20 mm
- MIC [12]: 66 µg/mL (≈ 117 µM)
- diameter of the inhibition zone (DIZ) [13]: 23 mm
- MIC [14]: 33 µg/mL (≈ 58.3 µM)
- diameter of the inhibition zone (DIZ) [15]: inactive

SMILES: O=C(COc1ccc2ccccc2c1)NN/C=C(\NNC(=O)COc1ccc2ccccc2c1)c1cc2ccccc2oc1=O
- MIC [1]: 66 µg/mL (≈ 110 µM)
- diameter of the inhibition zone (DIZ) [2]: inactive
- diameter of the inhibition zone (DIZ) [3]: 20 mm
- diameter of the inhibition zone (DIZ) [4]: 18 mm
- diameter of the inhibition zone (DIZ) [5]: 20 mm
- MIC [6]: 33 µg/mL (≈ 54.9 µM)
- diameter of the inhibition zone (DIZ) [7]: inactive
- diameter of the inhibition zone (DIZ) [8]: 21 mm
- diameter of the inhibition zone (DIZ) [9]: inactive
- MIC [10]: 16.5 µg/mL (≈ 27.5 µM)
- diameter of the inhibition zone (DIZ) [11]: inactive
- MIC [12]: 66 µg/mL (≈ 110 µM)
- diameter of the inhibition zone (DIZ) [13]: 21 mm
- MIC [14]: 16.5 µg/mL (≈ 27.5 µM)
- diameter of the inhibition zone (DIZ) [15]: inactive

SMILES: O=C(COc1ccc2ccccc2c1)NNCC(=O)Nc1nccs1
- MIC [1]: 66 µg/mL (≈ 185 µM)
- diameter of the inhibition zone (DIZ) [2]: inactive
- diameter of the inhibition zone (DIZ) [3]: 22 mm
- diameter of the inhibition zone (DIZ) [4]: 18 mm
- diameter of the inhibition zone (DIZ) [5]: 20 mm
- MIC [6]: 33 µg/mL (≈ 92.6 µM)
- diameter of the inhibition zone (DIZ) [7]: inactive
- diameter of the inhibition zone (DIZ) [8]: 23 mm
- diameter of the inhibition zone (DIZ) [9]: inactive
- MIC [10]: 8.25 µg/mL (≈ 23.1 µM)
- diameter of the inhibition zone (DIZ) [11]: inactive
- MIC [12]: 66 µg/mL (≈ 185 µM)
- diameter of the inhibition zone (DIZ) [13]: 22 mm
- MIC [14]: 16.5 µg/mL (≈ 46.3 µM)
- diameter of the inhibition zone (DIZ) [15]: inactive

SMILES: CC(=N/NC(=O)COc1ccc(Cl)cc1Cl)/C(Cl)=N\Nc1ccc(Br)cc1
- MIC [1]: 66 µg/mL (≈ 134 µM)
- diameter of the inhibition zone (DIZ) [2]: inactive
- diameter of the inhibition zone (DIZ) [3]: 22 mm
- diameter of the inhibition zone (DIZ) [4]: 18 mm
- diameter of the inhibition zone (DIZ) [5]: 21 mm
- MIC [6]: 33 µg/mL (≈ 67 µM)
- diameter of the inhibition zone (DIZ) [7]: inactive
- diameter of the inhibition zone (DIZ) [8]: 20 mm
- diameter of the inhibition zone (DIZ) [9]: inactive
- MIC [10]: 16.5 µg/mL (≈ 33.5 µM)
- diameter of the inhibition zone (DIZ) [11]: inactive
- MIC [12]: 33 µg/mL (≈ 67 µM)
- diameter of the inhibition zone (DIZ) [13]: 27 mm
- MIC [14]: 8.25 µg/mL (≈ 16.7 µM)
- diameter of the inhibition zone (DIZ) [15]: inactive

SMILES: CC(=N/NC(=O)COc1ccc(Cl)cc1Cl)/C(=N\Nc1ccc(Cl)cc1)S(=O)(=O)c1ccccc1
- MIC [1]: 8.25 µg/mL (≈ 14.9 µM)
- diameter of the inhibition zone (DIZ) [2]: 30 mm
- diameter of the inhibition zone (DIZ) [3]: 32 mm
- diameter of the inhibition zone (DIZ) [4]: 29 mm
- diameter of the inhibition zone (DIZ) [5]: 30 mm
- MIC [6]: 16.5 µg/mL (≈ 29.8 µM)
- diameter of the inhibition zone (DIZ) [7]: 30 mm
- MIC [16]: 8.25 µg/mL (≈ 14.9 µM)
- MIC [17]: 16.5 µg/mL (≈ 29.8 µM)
- diameter of the inhibition zone (DIZ) [8]: 28 mm
- MIC [19]: 8.25 µg/mL (≈ 14.9 µM)
- MIC [20]: 4.12 µg/mL (≈ 7.45 µM)
- diameter of the inhibition zone (DIZ) [9]: 27 mm
- MIC [10]: 8.25 µg/mL (≈ 14.9 µM)
- diameter of the inhibition zone (DIZ) [11]: 26 mm
- MIC [12]: 4.12 µg/mL (≈ 7.45 µM)
- diameter of the inhibition zone (DIZ) [13]: 32 mm
- MIC [14]: 4.12 µg/mL (≈ 7.45 µM)
- MIC [18]: 4.12 µg/mL (≈ 7.45 µM)
- diameter of the inhibition zone (DIZ) [15]: 28 mm

SMILES: CC(=N/NC(=O)COc1ccc(Cl)cc1Cl)/C(=N\Nc1ccc(Cl)cc1)Sc1ccccc1
- diameter of the inhibition zone (DIZ) [2]: 13 mm
- diameter of the inhibition zone (DIZ) [3]: inactive
- diameter of the inhibition zone (DIZ) [4]: inactive
- diameter of the inhibition zone (DIZ) [5]: inactive
- MIC [6]: 16.5 µg/mL (≈ 31.6 µM)
- diameter of the inhibition zone (DIZ) [7]: inactive
- diameter of the inhibition zone (DIZ) [8]: 24 mm
- diameter of the inhibition zone (DIZ) [9]: inactive
- diameter of the inhibition zone (DIZ) [11]: inactive
- diameter of the inhibition zone (DIZ) [13]: 28 mm
- MIC [14]: 4.12 µg/mL (≈ 7.9 µM)
- diameter of the inhibition zone (DIZ) [15]: inactive

SMILES: CC(=N/NC(=O)COc1ccc2ccccc2c1)/C(Cl)=N\Nc1ccc(Cl)cc1
- diameter of the inhibition zone (DIZ) [2]: 16 mm
- diameter of the inhibition zone (DIZ) [3]: inactive
- diameter of the inhibition zone (DIZ) [4]: inactive
- diameter of the inhibition zone (DIZ) [5]: 20 mm
- MIC [6]: 16.5 µg/mL (≈ 38.4 µM)
- diameter of the inhibition zone (DIZ) [7]: 21 mm
- diameter of the inhibition zone (DIZ) [8]: 24 mm
- diameter of the inhibition zone (DIZ) [9]: inactive
- diameter of the inhibition zone (DIZ) [11]: inactive
- MIC [12]: 33 µg/mL (≈ 76.9 µM)
- diameter of the inhibition zone (DIZ) [13]: 26 mm
- MIC [14]: 16.5 µg/mL (≈ 38.4 µM)
- MIC [18]: 16.5 µg/mL (≈ 38.4 µM)
- diameter of the inhibition zone (DIZ) [15]: inactive

Source: ChEMBL document CHEMBL1949515, “Regioselective synthesis and antimicrobial activities of some novel aryloxyacetic acid derivatives” (2012)
